In the array DNA melting data of Ke et al. (doi:10.1101/2024.01.08.574731):

Columns and labels:
[1] = folding enthalpy; higher = less favourable; fluorescence melt of hairpins on a sequencing array, two-state fit; conditions: sodium 0.088 M
Summary of the method: (§1)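 Cy3 signals were normalised both to pre-quench Cy3 and to control constructs. They came from library hairpins carrying annealed Cy3 and quencher oligos on a sequenced MiSeq flow cell, imaged in 50 mM Na-HEPES pH 8.0, 25 mM NaCl, in 2.5 °C steps up to 60 °C. Bootstrapped two-state fits gave melting temperature and folding enthalpy, and four replicates were combined by inverse variance. Fitted temperatures were then raised by 9.35 °C to match UV melts.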

[2] = melting temperature; fluorescence melt of hairpins on a sequencing array, two-state fit, raised by 9.35 °C to match UV melts; conditions: sodium 0.088 M
Summary of the method: as §1

| Sequence | folding enthalpy [1] | Tm [2] |
| --- | --- | --- |
| GCCTTCGAAAGAAGGGC ((((((....))).))) | -15 kcal/mol | 63.1 °C |
| GCCTTCGAAAGAAGTGGC ((((((....)))..))) | -22 kcal/mol | 44.5 °C |
| GCCTTCGAAAGAATCGGC ((((((....)))..))) | -23.4 kcal/mol | 34.8 °C |
| GCCTTCGAAAGAATGGC ((((((....))).))) | -27.2 kcal/mol | 49 °C |
| GCCTTGCGAAAGCAGAGC ((..(((....)))..)) | -11.7 kcal/mol | 51.2 °C |
| GCCTTGCGAAAGCCAGGC ((((.((....)).)))) | -31.4 kcal/mol | 62.6 °C |
| GCCTTGCGAAAGCTAGGC ((((.((....)).)))) | -44.4 kcal/mol | 67.2 °C |
| GCCTTGGAAACAAGGC ((((((....)))))) | -34.6 kcal/mol | 67.8 °C |
| GCCTTGGGAAACCAAAGC ((.((((....)))).)) | -18 kcal/mol | 37.6 °C |
| GCCTTGGGAAACCAAGGC (((((((....))))))) | -44.1 kcal/mol | 68.8 °C |
| GCCTTGGGAAACTAAGGC (((((.(....).))))) | -34.7 kcal/mol | 50.9 °C |
| GCCTTGGGAAACTAGGGC (((.(.(....).).))) | -30.1 kcal/mol | 36.5 °C |
| GCCTTGTCGAAAGACGGC (((..(((....)))))) | -18 kcal/mol | 47.8 °C |
| GCCTTTCGAAAGAAGGC (((.(((....)))))) | -29.1 kcal/mol | 50.4 °C |
| GCCTTTGGAAACGAAGGC (((((.(....).))))) | -35.4 kcal/mol | 51.6 °C |
| GCGAAAAGTCGC ((((....)))) | -12.1 kcal/mol | 41.7 °C |
| GCGAAACCGAAAGGTCGC (((..(((....)))))) | -29.9 kcal/mol | 54.4 °C |
| GCGAAAGATCGC ((((....)))) | -12.4 kcal/mol | 39.9 °C |
| GCGAAAGGAAACCTTCGC (((((.(....).))))) | -34.4 kcal/mol | 48.8 °C |
| GCGAACACGAAAGTGCGC (((..(((....)))))) | -21.2 kcal/mol | 51 °C |
| GCGAACCATCGC ((((....)))) | -18.7 kcal/mol | 47.7 °C |
| GCGAACCGAAAGGTACGC (((.(((....))).))) | -45.7 kcal/mol | 64.3 °C |
| GCGAACCGAAAGGTCCGC (((.(((....))).))) | -44.5 kcal/mol | 62.8 °C |
| GCGAACGAAAGTTCCCGC ((((((....)))..))) | -16.3 kcal/mol | 36.7 °C |

| Sequence | folding enthalpy [1] | Tm [2] |
| --- | --- | --- |
| GCGAACGGAAACGTTCAC (.(((((....))))).) | -14.4 kcal/mol | 46.1 °C |
| GCGAACGGTCGC ((((....)))) | -30.9 kcal/mol | 47.7 °C |
| GCGAAGACTCGC ((((....)))) | -15.8 kcal/mol | 44.8 °C |
| GCGAAGCGAAAGCATAGC ((.(.((....)).).)) | -15.7 kcal/mol | 52.5 °C |
| GCGAAGCGAAAGCATCGC ((((.((....)).)))) | -17.4 kcal/mol | 61.1 °C |
| GCGAAGCGAAAGCCCCGC (((..((....))..))) | -7.44 kcal/mol | 36.3 °C |
| GCGAAGCGAAAGCGTCGC ((((.((....)).)))) | -21.3 kcal/mol | 68.7 °C |
| GCGAAGCGAAAGCTAGGC ((..(((....)))..)) | -5.32 kcal/mol | 40.9 °C |
| GCGAAGCGAAAGCTCAGC ((..(((....)))..)) | -7.68 kcal/mol | 41.1 °C |
| GCGAAGCGAAAGCTCGC (((.(((....)))))) | -24.3 kcal/mol | 67.1 °C |
| GCGAAGCGAAAGCTGTGC ((..(((....)))..)) | -8.75 kcal/mol | 46.5 °C |
| GCGAAGGATCGC ((((....)))) | -9.71 kcal/mol | 59.7 °C |
| GCGAAGGGAAACCTTTGC ((.((((....)))).)) | -34.6 kcal/mol | 49.8 °C |
| GCGAAGGTTCGC ((((....)))) | -20.8 kcal/mol | 50.4 °C |
| GCGAAGTTCGC ((((...)))) | -17 kcal/mol | 46.4 °C |
| GCGAATACTCGC ((((....)))) | -22.1 kcal/mol | 46.2 °C |
| GCGAATCTCGC ((((...)))) | -19.7 kcal/mol | 47.4 °C |
| GCGAATGCTCGC ((((....)))) | -11.5 kcal/mol | 57.7 °C |
| GCGAATGGAAACATTTGC ((.((((....)))).)) | -33.6 kcal/mol | 49.5 °C |
| GCGAATTCGAAAGAACGC (((..(((....)))))) | -20.4 kcal/mol | 40.5 °C |
| GCGACAGGAAACCGTCGC (((((.(....).))))) | -43.4 kcal/mol | 58.8 °C |
| GCGACAGGAAACTACCGC (((..((....))..))) | -20.5 kcal/mol | 31.6 °C |
| GCGACAGGAAACTATCGC ((((.((....)).)))) | -31.9 kcal/mol | 43.7 °C |
| GCGACATGTCGC ((((....)))) | -37 kcal/mol | 63.8 °C |

| Sequence | folding enthalpy [1] | Tm [2] |
| --- | --- | --- |
| GCGACCACGAAAGTGCGC (((..(((....)))))) | -20.9 kcal/mol | 48.5 °C |
| GCGACCCCGAAAGGGCGC (((..(((....)))))) | -29.1 kcal/mol | 67.7 °C |
| GCGACCCCTCGC ((((....)))) | -23.4 kcal/mol | 50.1 °C |
| GCGACCCTCGC ((((...)))) | -20.7 kcal/mol | 49.4 °C |
| GCGACCGAAAGGTCTCGC ((((((....)))..))) | -14.6 kcal/mol | 50.2 °C |
| GCGACCGGAAACGACCGC (((..((....))..))) | -27.4 kcal/mol | 41.8 °C |
| GCGACCGGAAACGATCGC ((((.((....)).)))) | -38.7 kcal/mol | 55 °C |
| GCGACCGGAAACGGCCAC (.(.(((....))).).) | -14.4 kcal/mol | 32.5 °C |
| GCGACCGTCGC ((((...)))) | -26.8 kcal/mol | 45.5 °C |
| GCGACCTATCGC ((((....)))) | -28.4 kcal/mol | 49.3 °C |
| GCGACGCGAAAGCAGCGC (((..((....))..))) | -30.3 kcal/mol | 65.7 °C |
| GCGACGCGAAAGCCTCGC ((((.((....)).)))) | -33.3 kcal/mol | 60.4 °C |
| GCGACGCGAAAGCCTGGC ((.(.((....)).).)) | -5.89 kcal/mol | 28.1 °C |
| GCGACGCGAAAGCGAGGC ((..(((....)))..)) | -12.8 kcal/mol | 54.6 °C |
| GCGACGCGAAAGCTCCGC (((..((....))..))) | -20.2 kcal/mol | 50.6 °C |
| GCGACGGCGAAAGCCCGC (((..(((....)))))) | -16.6 kcal/mol | 58.1 °C |
| GCGACGGGAAACCGCCAC (.(.(((....))).).) | -13.4 kcal/mol | 31.9 °C |
| GCGACGGGAAACCGTCAC (.(((((....))))).) | -13 kcal/mol | 48.7 °C |
| GCGACTCATCGC ((((....)))) | -24.5 kcal/mol | 49 °C |
| GCGACTCGAAAGAGCGC (((.(((....)))))) | -32.7 kcal/mol | 60.4 °C |
| GCGACTGGAAACAACCGC (((..((....))..))) | -18.1 kcal/mol | 29.2 °C |
| GCGACTTCTCGC ((((....)))) | -25.7 kcal/mol | 47.8 °C |
| GCGAGAGATCGC ((((....)))) | -17.5 kcal/mol | 50.3 °C |
| GCGAGATTTCGC ((((....)))) | -20.1 kcal/mol | 50.1 °C |

| Sequence | folding enthalpy [1] | Tm [2] |
| --- | --- | --- |
| GCGAGCACTCGC ((((....)))) | -26.4 kcal/mol | 56.8 °C |
| GCGAGCCCGAAAGGGCGC (((..(((....)))))) | -7.38 kcal/mol | 55.8 °C |
| GCGAGCCCTCGC ((((....)))) | -26 kcal/mol | 55 °C |
| GCGAGCCTCGC ((((...)))) | -21.9 kcal/mol | 49.7 °C |
| GCGAGCGAAAGCTACCGC ((((((....)))..))) | -18.8 kcal/mol | 48.1 °C |
| GCGAGCGAAAGCTGTCGC ((((((....)))..))) | -23.8 kcal/mol | 52.9 °C |
| GCGAGCGAAAGCTTCGC ((((((....))).))) | -28 kcal/mol | 66.1 °C |
| GCGAGCGGAAACGCTTGC ((.((((....)))).)) | -34.4 kcal/mol | 61.9 °C |
| GCGAGCGTCGC ((((...)))) | -10.2 kcal/mol | 60 °C |
| GCGAGCTATCGC ((((....)))) | -24.2 kcal/mol | 60.8 °C |
| GCGAGCTCTCGC ((((....)))) | -30.9 kcal/mol | 53.1 °C |
| GCGAGCTTCGC ((((...)))) | -18.5 kcal/mol | 49 °C |
| GCGAGGAGTCGC ((((....)))) | -13.4 kcal/mol | 52.8 °C |
| GCGAGGCGAAAGCCATGC ((..(((....)))..)) | -17.6 kcal/mol | 58.1 °C |
| GCGAGGCGAAAGCCTGGC ((.((((....)))).)) | -24.8 kcal/mol | 66.5 °C |
| GCGAGGCGAAAGCGTTGC ((.(.((....)).).)) | -18.6 kcal/mol | 55.5 °C |
| GCGAGGCGAAAGCTTAGC ((.(.((....)).).)) | -16.7 kcal/mol | 56.9 °C |
| GCGAGGGCGAAAGCCCGC (((..(((....)))))) | -8.66 kcal/mol | 59.5 °C |
| GCGAGGTATCGC ((((....)))) | -21.6 kcal/mol | 55.6 °C |
| GCGAGGTCTCGC ((((....)))) | -22 kcal/mol | 54.9 °C |
| GCGAGTACGAAAGTACGC (((..(((....)))))) | -12 kcal/mol | 53.1 °C |
| GCGAGTAGTCGC ((((....)))) | -19.9 kcal/mol | 54.3 °C |
| GCGAGTCATCGC ((((....)))) | -24.8 kcal/mol | 67.8 °C |
| GCGAGTGGAAACGCTCGC (((((.(....).))))) | -46 kcal/mol | 64 °C |
